Bioassay records as filed in PubChem BioAssay.
Beta apoptosis – beta cell apoptosis inhibition | INS-1E cytokine-induced death, ATP luminescence, 48 h; percent of positive-control rescue, neutral wells zero | protection from apoptosis, % (no concentration beside the values) | hit rate 0.8% among 300,000;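 active = Every replicate reaches about 75%, or at least half do and their mean reaches it too, limit read from the data; inconclusive = At least half of replicates reach the limit but their mean does not; inactive = Under half of replicates reach the limit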;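 note: higher means more ATP so stronger rescue from cytokine killing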
T cruzi inh – blocks replication of Trypanosoma cruzi | T. cruzi beta-gal in NIH3T3, luminescence, 90 h | inhibition, % (test concentration not listed) | hit rate 1.4% among 300,000 | AID 1885;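 active = mean inhibition across valid replicates above about 55%, limit read from the data; inconclusive = mean below that limit but half or more replicates reach it; inactive = mean below it, under half of replicates reach it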;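 note: signal also drops with host cell toxicity which is not excluded here; higher percent means less beta-gal luminescence so fewer parasites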
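Read-out: Parasite load inhibition, % | Test system: Mouse NIH/3T3 fibroblasts infected with β-gal-expressing T. cruzi Tulahuen C4 | Amount: 5,000 cells/well | Medium: DMEM, 2% fetal bovine serum | Signal: GalScreen β-gal luminescence, detergent lysis, 60 min | Timing: 3 h attach, ≥90 h co-culture | Also added: Tulahuen C4 trypomastigotes, 5000/well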
CSC inhib – blocks cancer stem cells; inhibition, % at 7.5 µM; cancer stem cell-like cells viability, luminescence; hit rate 1.1% among 300,000; AID 2717; in the data active = inhibition above about 75%; inconclusive = no clear call, values can overlap the other calls; tested in HMLE shEcad cells
Mdm2-MdmX inh – human Mdm2/MdmX binding inhibition. inhibition, % at 8 µM. hit rate 3% among 330,000. O15151+Q00987. SaOS-2 split-luciferase Mdm2/MdmX complementation, luminescence;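 active = inhibition of at least 50% at 8 µM in the primary screen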
Target sequence (O15151 whole entry, looked up): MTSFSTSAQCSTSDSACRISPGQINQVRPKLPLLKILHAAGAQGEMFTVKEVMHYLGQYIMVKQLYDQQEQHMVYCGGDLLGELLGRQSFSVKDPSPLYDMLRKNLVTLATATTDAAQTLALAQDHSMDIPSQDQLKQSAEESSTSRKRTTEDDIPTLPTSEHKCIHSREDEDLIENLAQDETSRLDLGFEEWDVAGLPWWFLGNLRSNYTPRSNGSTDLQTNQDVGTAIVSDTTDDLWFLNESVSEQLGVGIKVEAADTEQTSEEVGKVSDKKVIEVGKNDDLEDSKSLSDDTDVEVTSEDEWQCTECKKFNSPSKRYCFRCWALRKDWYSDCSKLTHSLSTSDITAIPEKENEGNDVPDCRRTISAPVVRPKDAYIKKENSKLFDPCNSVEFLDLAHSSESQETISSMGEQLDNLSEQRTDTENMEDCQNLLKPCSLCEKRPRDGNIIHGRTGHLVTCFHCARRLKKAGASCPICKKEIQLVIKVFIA
Target sequence (Q00987 whole entry, looked up): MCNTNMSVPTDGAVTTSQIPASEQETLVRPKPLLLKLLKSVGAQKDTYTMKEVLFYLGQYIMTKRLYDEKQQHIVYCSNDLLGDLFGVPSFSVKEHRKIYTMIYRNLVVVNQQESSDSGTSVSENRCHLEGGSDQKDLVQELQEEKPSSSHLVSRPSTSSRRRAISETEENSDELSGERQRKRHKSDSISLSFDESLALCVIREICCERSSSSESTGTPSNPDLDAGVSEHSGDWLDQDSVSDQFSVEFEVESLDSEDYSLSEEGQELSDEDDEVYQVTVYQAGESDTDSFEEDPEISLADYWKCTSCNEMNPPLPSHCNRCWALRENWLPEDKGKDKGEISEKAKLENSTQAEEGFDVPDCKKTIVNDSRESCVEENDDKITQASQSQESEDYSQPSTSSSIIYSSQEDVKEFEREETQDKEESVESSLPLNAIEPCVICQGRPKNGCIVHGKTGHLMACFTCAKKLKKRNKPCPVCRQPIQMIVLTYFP
Lmaj promast – inhibitors of Leishmania major promastigote growth | inhibition, % at 10 µM | hit rate 9% among 200,000 | Leishmania major promastigotes, resazurin fluorescence viability; in the data active = inhibition above about 50%;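 note: promastigotes grown with compound for 44 hours at 28 °C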
SKKanGAS inh – inhibitors of SKKanGAS S. pyogenes growth in kanamycin (SK-promoter or general growth effect); hit rate 1.3% among 300,000; AID 1662; inhibition, % at 7.5 µM; BacTiter-Glo, 6 h;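 active = mean replicate score, as percent of positive control median, at least 50; inconclusive = mean below 50 but one replicate at or above 50; inactive = mean and every replicate below 50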;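 note: strain carries kanamycin resistance gene driven by streptokinase promoter and grows in 40 µg/ml kanamycin; loss of luminescence reflects streptokinase promoter inhibition or plain growth inhibition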
Mdm2-MdmX conf – human Mdm2/MdmX binding inhibition, confirmed. hit rate 55% among 10,000. inhibition, % at 8 µM. luminescent assay. shares compounds with Mdm2-MdmX inh; in the data active = inhibition above about 40%
FLuc counter – full-length luciferase inhibition in Mdm2/MdmX counter-screen | shares compounds with Mdm2-MdmX inh | SaOS-2 full-length luciferase counterscreen, luminescence | inhibition, % at 8 µM | hit rate 77% among 6,200;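 active = mean inhibition at 8 µM reaching about 37%, which flags the compound as non-specific, limit read from the data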;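 note: p53-null SaOS-2 cells with luciferase driven by a doxycycline-inducible promoter; compound on cells about two nights before reading with doxycycline added after day one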
Large screens that a line does not name were inactive (follow-up assays come after a bar, where shown). An excerpt weighted towards active compounds, which were near 9.4% of everything screened.

Cc1cc(C)n(CCc2nc(-c3ccc(C)o3)cs2)n1	none
CC(=O)Nc1cccc(NC(=O)CSc2nc(C3CC3)nc3ccccc23)c1	Mdm2-MdmX inh 72.5 (no result: CSC inhib, Lmaj promast) | Mdm2-MdmX conf 57.9 | FLuc counter 44.4
CCOC(=O)C1CCCCN1Cc1cccc(Oc2ccccc2)c1 (stereo not given)	none (no result: Lmaj promast)
c1cc(C2CCCCC2)ccc1Oc1nc(N2CCOCC2)nc(N2CCOCC2)n1	Mdm2-MdmX inh 63 | Mdm2-MdmX conf inactive
CC(C)c1ccc(NC(=O)[C@H](Cc2c[nH]c3ccccc23)NC(=O)[C@@H]2Cc3ccccc3CN2)cc1	Mdm2-MdmX inh 96.4 (no result: Lmaj promast) | Mdm2-MdmX conf 78.8 | FLuc counter inactive
Cc1ccc(F)c(NC(=O)c2c(-c3ccccc3)noc2C)c1	none (no result: Lmaj promast)
COC(=O)C(Cc1cnc(Cl)s1)(C(=O)OC)c1ccc(C(F)(F)F)cc1[N+](=O)[O-]	none
COc1ccc2sc(-c3ccc(SC)cc3)c(-c3ccc(O)cc3)c2c1	CSC inhib 107, Mdm2-MdmX inh 54 (no result: T cruzi inh, Lmaj promast, SKKanGAS inh) | Mdm2-MdmX conf inactive
COC(=O)c1c(-c2ccc(C)cc2)csc1NC(=O)c1c(-c2ccccc2)noc1C	Mdm2-MdmX inh 79.0 (no result: Beta apoptosis) | Mdm2-MdmX conf 80.1 | FLuc counter 38.9
Cn1c(=O)c2[nH]c(COc3ccc(C(C)(C)C)cc3)nc2n(C)c1=O	none (no result: Lmaj promast)
Cc1ccc(-c2cc(C(F)F)n3ncc(C(=O)Nc4c(C)nn(Cc5ccccc5Cl)c4C)c3n2)cc1	Mdm2-MdmX inh 77.5, Lmaj promast 57.4 | Mdm2-MdmX conf inactive
CCOC(=O)c1sc(N/N=C/c2ccc(N(C)C)cc2)nc1C	none (no result: Lmaj promast)
Cc1c(-c2ccc(/C=N/NC(=O)C(=O)Nc3ccccc3F)o2)cccc1[N+](=O)[O-]	Mdm2-MdmX inh 56.2 (no result: Lmaj promast) | Mdm2-MdmX conf inactive
COc1ccc(C(=O)Nc2ccc(C)cn2)c(OC)c1	Mdm2-MdmX inh 67.8 (no result: Beta apoptosis) | Mdm2-MdmX conf 66.9 | FLuc counter 85.1
COc1cc(C(=O)NNC(=O)/C=C/c2ccccc2)cc(OC)c1OC	none (no result: T cruzi inh, Lmaj promast, SKKanGAS inh)
CC(C)C1/C(=N/O)CC(c2ccccc2)NC1c1ccccc1 (stereo not given)	none (no result: Lmaj promast)
CCCCn1c(=N)n(CC(=O)c2ccc([N+](=O)[O-])cc2)c2ccccc21	Mdm2-MdmX inh 54.9, Lmaj promast 81.3 | Mdm2-MdmX conf inactive
Cc1cc(C)cc(NS(=O)(=O)c2ccc(-c3cnc(C4CC4)o3)cc2)c1	Mdm2-MdmX inh 75 (no result: Beta apoptosis, CSC inhib, Lmaj promast) | Mdm2-MdmX conf 68 | FLuc counter 69
CCOC(=O)Nc1ccc2c(c1)N(C(=O)CCN(CC)CC)c1ccccc1S2=O (stereo not given)	Mdm2-MdmX inh 67.3 (no result: Beta apoptosis, Lmaj promast) | Mdm2-MdmX conf 53.5 | FLuc counter inactive
COc1cc2c3nnc(-c4ccccc4)c-3cn(Cc3ccccc3F)c2cc1OC	Mdm2-MdmX inh 84.1 (no result: SKKanGAS inh) | Mdm2-MdmX conf 53.0 | FLuc counter 39.5
CCOc1ccc(S(=O)(=O)NCCCN2CCCC2=O)cc1	none
O=C(CN1CCCCCC1)Nc1ccccc1OC(F)F	none (no result: Lmaj promast)
CCOc1ccc2c3c(c(=O)oc2c1OCC)CCCC3	none (no result: Beta apoptosis)
COC(=O)c1c(C)[nH]c(C(=O)CN(C)CC(=O)Nc2cccc(F)c2)c1C	none (no result: T cruzi inh, Lmaj promast, SKKanGAS inh)
CCc1ccc(N/C(SC)=C(/C#N)C(N)=O)cc1	none
Cc1ccc(NC(=O)CN2CCN(CCN=CC3=C(O)CC(c4ccc(C)cc4)CC3=O)CC2)cc1 (stereo not given)	none
O=C(O)/C=C\c1cc2c(cc1[N+](=O)[O-])OCO2	none (no result: Lmaj promast)
CCOC(=O)c1c(NC(=O)/C=C/C(=O)O)sc(C)c1-c1ccc(C(C)(C)C)cc1	Beta apoptosis 79.4, T cruzi inh 56.6, CSC inhib 109.2, Mdm2-MdmX inh 86.9, Lmaj promast 100.2 | Mdm2-MdmX conf 79.8 | FLuc counter 56.4
COCCN1CCn2c(nc3cc(NC(=O)c4cccs4)ccc32)C1	none
CN(C)CCNc1nc2sc3c(c2c(=O)n1CCc1ccccc1)CCCCC3	T cruzi inh 58.5, CSC inhib 105.7, Mdm2-MdmX inh 76.4 (no result: Lmaj promast) | Mdm2-MdmX conf inactive
O=C(Nc1nc(-c2ccccn2)cs1)C1COc2ccccc2O1 (stereo not given)	Mdm2-MdmX inh 65, Lmaj promast 77 (no result: T cruzi inh, SKKanGAS inh) | Mdm2-MdmX conf 71 | FLuc counter 56
CCOC(=O)c1ccccc1Nc1cn(C(C)=O)c2ccccc12	Mdm2-MdmX inh 59 | Mdm2-MdmX conf 47 | FLuc counter 80
CCCN1C(=O)C(=O)c2cc(Cl)ccc21	Mdm2-MdmX inh 73 (no result: T cruzi inh, Lmaj promast, SKKanGAS inh) | Mdm2-MdmX conf 67 | FLuc counter 45
CCCCc1ccc(NC(=O)C(=O)NCCN2CCN(Cc3ccc([N+](=O)[O-])cc3)CC2)cc1	Mdm2-MdmX inh 66.8 | Mdm2-MdmX conf inactive
CCOc1ccc(S(=O)(=O)N2CCCC(C(=O)Nc3cccc(C)c3)C2)cc1 (stereo not given)	none (no result: Lmaj promast)
Cc1cc(=O)n2nc(N3CCC(C(=O)NCc4cccc(Br)c4)CC3)sc2n1	none (no result: Lmaj promast)
N#Cc1c(SCC(=O)Nc2ccc(Cl)cc2Cl)sc2c(O)cc(=O)[nH]c12	Mdm2-MdmX inh 62 (no result: Lmaj promast) | Mdm2-MdmX conf inactive
CN1C2CCC1/C(=C\c1ccc(F)cc1)C(=O)/C2=C/c1ccc(F)cc1	Mdm2-MdmX inh 89.5, Lmaj promast 74.8 | Mdm2-MdmX conf 53.4 | FLuc counter inactive
COc1ccc(NC(=O)c2c(Nc3ccccc3)sc(C(=O)c3ccc(F)cc3)c2N)cc1	Beta apoptosis 103.7, Mdm2-MdmX inh 62.4 | Mdm2-MdmX conf inactive
CCN1CCCC1CNC(=O)C1CCN(Cc2nc(-c3cccc(Br)c3)oc2C)CC1 (stereo not given)	Mdm2-MdmX inh 83.6, Lmaj promast 98.7 (no result: CSC inhib) | Mdm2-MdmX conf 99.9 | FLuc counter inactive
O=C1c2ccccc2C(=O)C1c1nccc2ccccc12	Mdm2-MdmX inh 67 | Mdm2-MdmX conf inactive
Cn1cc(C(=O)N/N=C/c2c(O)ccc3ccccc23)ccc1=O	Beta apoptosis 93, CSC inhib 94, Mdm2-MdmX inh 79, Lmaj promast 99 | Mdm2-MdmX conf 72 | FLuc counter inactive
Cc1cc(C)n(CCC(=O)N2c3ccccc3CC2C)n1 (stereo not given)	none (no result: Lmaj promast)
